Test results reported in ChEMBL document CHEMBL1240439, “Synthesis and docking studies of novel benzopyran-2-ones with anticancer activity” (2010).

Columns and labels:
Format in all cases: functional
[1] = tested on: K562; assay: Cytotoxicity against human K562 cells assessed as cell growth at 10 uM after 48 hrs by sulforhodamine B assay; conditions: K562, 48 h, read-out: Activity
[2] = tested on: PC-3; assay: Cytotoxicity against human PC3 cells assessed as cell growth at 10 uM after 48 hrs by sulforhodamine B assay; conditions: PC-3, 48 h, read-out: Activity
[3] = tested on: HL-60(TB); assay: Cytotoxicity against human HL-60(TB) cells assessed as cell growth at 10 uM after 48 hrs by sulforhodamine B assay; conditions: HL-60, 48 h, read-out: Activity
[4] = tested on: EKVX; assay: Cytotoxicity against human EKVX cells assessed as cell growth at 10 uM after 48 hrs by sulforhodamine B assay; conditions: read-out: Activity
[5] = tested on: SK-MEL-2; assay: Cytotoxicity against human SK-MEL-2 cells assessed as cell growth at 10 uM after 48 hrs by sulforhodamine B assay; conditions: SK-MEL-2, 48 h, read-out: Activity
[6] = tested on: HOP-62; assay: Cytotoxicity against human HOP62 cells assessed as cell growth at 10 uM after 48 hrs by sulforhodamine B assay; conditions: HOP-62, 48 h, read-out: Activity
[7] = tested on: NCI-H460; assay: Cytotoxicity against human NCI-H460 cells assessed as cell growth at 10 uM after 48 hrs by sulforhodamine B assay; conditions: NCI-H460, 48 h, read-out: Activity
[8] = tested on: NCI-H226; assay: Cytotoxicity against human NCI-H226 cells assessed as cell growth at 10 uM after 48 hrs by sulforhodamine B assay; conditions: NCI-H226, 48 h, read-out: Activity
[9] = tested on: NCI-H23; assay: Cytotoxicity against human NCI-H23 cells assessed as cell growth at 10 uM after 48 hrs by sulforhodamine B assay; conditions: NCI-H23, 48 h, read-out: Activity
[10] = tested on: HCC 2998; assay: Cytotoxicity against human HCC2998 cells assessed as cell growth at 10 uM after 48 hrs by sulforhodamine B assay; conditions: HCC 2998, 48 h, read-out: Activity
[11] = tested on: HCT-116; assay: Cytotoxicity against human HCT116 cells assessed as cell growth at 10 uM after 48 hrs by sulforhodamine B assay; conditions: HCT-116, 48 h, read-out: Activity
[12] = tested on: HCT-15; assay: Cytotoxicity against human HCT15 cells assessed as cell growth at 10 uM after 48 hrs by sulforhodamine B assay; conditions: HCT-15, 48 h, read-out: Activity
[13] = tested on: IGROV-1; assay: Cytotoxicity against human IGROV1 cells assessed as cell growth at 10 uM after 48 hrs by sulforhodamine B assay; conditions: IGROV-1, 48 h, read-out: Activity
[14] = tested on: OVCAR-3; assay: Cytotoxicity against human OVCAR-3 cells assessed as cell growth at 10 uM after 48 hrs by sulforhodamine B assay; conditions: OVCAR-3, 48 h, read-out: Activity
[15] = tested on: OVCAR-5; assay: Cytotoxicity against human OVCAR5 cells assessed as cell growth at 10 uM after 48 hrs by sulforhodamine B assay; conditions: OVCAR-5, 48 h, read-out: Activity
[16] = tested on: OVCAR-8; assay: Cytotoxicity against human OVCAR8 cells assessed as cell growth at 10 uM after 48 hrs by sulforhodamine B assay; conditions: OVCAR-8, 48 h, read-out: Activity
[17] = tested on: SK-OV-3; assay: Cytotoxicity against human SKOV3 cells assessed as cell growth at 10 uM after 48 hrs by sulforhodamine B assay; conditions: SK-OV-3, 48 h, read-out: Activity
[18] = tested on: ACHN; assay: Cytotoxicity against human ACHN cells assessed as cell growth at 10 uM after 48 hrs by sulforhodamine B assay; conditions: read-out: Activity
[19] = tested on: SN12C; assay: Cytotoxicity against human SN12C cells assessed as cell growth at 10 uM after 48 hrs by sulforhodamine B assay; conditions: read-out: Activity
[20] = tested on: RXF 393; assay: Cytotoxicity against human RXF393 cells assessed as cell growth at 10 uM after 48 hrs by sulforhodamine B assay; conditions: RXF 393, 48 h, read-out: Activity
[21] = tested on: UO-31; assay: Cytotoxicity against human UO31 cells assessed as cell growth at 10 uM after 48 hrs by sulforhodamine B assay; conditions: UO-31, 48 h, read-out: Activity
[22] = tested on: LOX IMVI; assay: Cytotoxicity against human LOXIMVI cells assessed as cell growth at 10 uM after 48 hrs by sulforhodamine B assay; conditions: read-out: Activity
[23] = tested on: M14; assay: Cytotoxicity against human M14 cells assessed as cell growth at 10 uM after 48 hrs by sulforhodamine B assay; conditions: M14, 48 h, read-out: Activity
[24] = tested on: SK-MEL-28; assay: Cytotoxicity against human SK-MEL-28 cells assessed as cell growth at 10 uM after 48 hrs by sulforhodamine B assay; conditions: SK-MEL-28, 48 h, read-out: Activity
[25] = tested on: DU-145; assay: Cytotoxicity against human DU145 cells assessed as cell growth at 10 uM after 48 hrs by sulforhodamine B assay; conditions: DU-145, 48 h, read-out: Activity
[26] = tested on: SNB-75; assay: Cytotoxicity against human SNB75 cells assessed as cell growth at 10 uM after 48 hrs by sulforhodamine B assay; conditions: SNB-75, 48 h, read-out: Activity
[27] = tested on: U-251; assay: Cytotoxicity against human U251 cells assessed as cell growth at 10 uM after 48 hrs by sulforhodamine B assay; conditions: U-251, 48 h, read-out: Activity
[28] = Cytotoxicity against human leukemia cells after 48 hrs by sulforhodamine B assay; conditions: Leukemia cell
Procedure, shortened: (§1)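 Cells plated at 5000–40,000/well according to doubling time, then held 24 h at 37 °C, 5% CO2, with time-zero plates TCA-fixed. DMSO stocks (400× top concentration) were diluted in medium containing 50 μg/ml gentamycin, giving five 10-fold or ½-log concentrations. After 48 h, adherent cells were fixed in 10% TCA and suspension cells in 16% TCA (final), stained with 0.4% SRB, read at 515 nm. GI50, TGI and LC50 were calculated per cell line.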

[29] = Cytotoxicity against human melanoma cells after 48 hrs by sulforhodamine B assay; conditions: Melanoma cell; procedure, shortened: as §1
[30] = Cytotoxicity against human prostate cancer cells after 48 hrs by sulforhodamine B assay; conditions: Cancer cell lines; procedure, shortened: as §1
[31] = Cytotoxicity against human breast cancer cells after 48 hrs by sulforhodamine B assay; conditions: Cancer cell lines; procedure, shortened: as §1
[32] = tested on: LOX IMVI; assay: Cytotoxicity against human LOXIMVI cells after 48 hrs by sulforhodamine B assay
Procedure, shortened: (§2)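 Cells were plated at 5000–40,000/well according to doubling time and preincubated 24 h at 37 °C, 5% CO2. Time-zero plates were TCA-fixed. DMSO stocks were diluted in medium with gentamycin to five concentrations (10-fold or ½ log series) plus control, then incubated 48 h. Adherent cells were fixed with cold TCA (suspension cells with 16% final), stained with SRB, and read at 515 nm. GI50, TGI and LC50 were calculated per line.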

[33] = tested on: OVCAR-4; assay: Cytotoxicity against human OVCAR4 cells after 48 hrs by sulforhodamine B assay; conditions: OVCAR-4, 48 h; procedure, shortened: as §2
[34] = read-out: LC50 (the source's name)

Cc1cc(=O)n(C(=O)COc2ccc3c(-c4ccccc4)cc(=O)oc3c2C)[nH]1
growth at 10 µM [1]: -24.1%
growth at 10 µM [2]: -93%
growth at 10 µM [3]: -66.6%
growth at 10 µM [4]: -33.6%
growth at 10 µM [5]: -12.2%
growth at 10 µM [6]: -18.6%
growth at 10 µM [7]: 10.9%
growth at 10 µM [8]: 0.36%
growth at 10 µM [9]: 1.86%
growth at 10 µM [10]: 17.4%
growth at 10 µM [11]: -65.9%
growth at 10 µM [12]: 38.3%
growth at 10 µM [13]: -17.5%
growth at 10 µM [14]: -61.1%
growth at 10 µM [15]: 10.2%
growth at 10 µM [16]: -30.5%
growth at 10 µM [17]: 15.9%
growth at 10 µM [18]: 41.6%
growth at 10 µM [19]: -69.3%
growth at 10 µM [20]: -37%
growth at 10 µM [21]: 18.6%
growth at 10 µM [22]: -61.8%
growth at 10 µM [23]: 17.6%
growth at 10 µM [24]: -47.2%
growth at 10 µM [25]: -56.3%
growth at 10 µM [26]: -35.2%
growth at 10 µM [27]: -72.4%
GI50 [28]: 3.44 µM
TGI [28]: 50.8 µM
CC50 [28, 34]: 94 µM
GI50 [29]: 4.65 µM
TGI [29]: 43.2 µM
CC50 [29, 34]: 72.4 µM
GI50 [30]: 2380 nM
TGI [30]: 5.75 µM
CC50 [30, 34]: 29.4 µM
GI50 [31]: 4.23 µM
TGI [31]: 33.7 µM
CC50 [31, 34]: 87.5 µM
GI50 [32]: 1990 nM
TGI [32]: 3.88 µM
GI50 [33]: 1950 nM
TGI [33]: 4.73 µM
